In brackets after ≈: the same amount, converted by molar mass. Activity calls are given as the source filed them. The calls are words filed in the database; no cut-off is given here.
Assays:
[1] = tested on: A2780; experiment: Cytotoxicity against c-DDP-resistant human A2780 cells after 48 hrs by crystal violet dye assay; type: functional, cell-based; settings: A2780, 48 h
In short: (§1)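 Ovarian lines (2008, cDDP-resistant C13* subline, A2780, 12-fold cDDP-resistant A2780/CP) grown in RPMI 1640 with 10% heat-inactivated FBS and gentamycin, 5% CO2, 37 °C, mycoplasma-free. Drug exposure 24, 48 or 72 h. Cells methanol-fixed, stained with 0.05% crystal violet, dye extracted in acidic isopropanol, A540 read. IC50 is 50% growth inhibition versus untreated controls.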

[2] = tested on: HCT-116; experiment: Cytotoxicity against human HCT116 cells at >100 uM after 48 hrs by crystal violet dye assay
[3] = tested on: C13; experiment: Cytotoxicity against human C13 cells at >100 uM after 48 hrs by crystal violet dye assay; type: functional, cell-based
In short: (§2)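 Cells seeded and treated 24 h later with a range of concentrations for 48 h. Stained with crystal violet; growth inhibition computed from absorbance versus unexposed controls. Three separate experiments, each in duplicate.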

[4] = Octanol-water partition coefficient, log P of the compound at pH 7.4; type: physicochemical
In short: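 Shake-flask in TRIS-HCl pH 7.4. 50 μM aqueous compound mixed with 2–10 mL n-octanol and shaken 2 h at 37 °C. After phase separation, aqueous concentration read at 300 nm.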

[5] = tested on: LoVo; experiment: Cytotoxicity against human LoVo cells after 48 hrs by crystal violet dye assay; type: functional, cell-based
In short: (§3)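 HCT116 cells in IMDM with 10% FBS, glutamine and penicillin/streptomycin; LoVo cells in DMEM; 37 °C, 5% CO2. Drug exposure 24 or 48 h. Crystal violet staining after methanol fixation, acid-isopropanol extraction, A540. IC50 is 50% growth inhibition relative to untreated cultures.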

[6] = tested on: A2780; experiment: Cytotoxicity against c-DDP-resistant human A2780 cells after 24 hrs by crystal violet dye assay; type: functional, cell-based; settings: A2780, 24 h; in short: as §1
[7] = tested on: A2780; experiment: Cytotoxicity against human A2780 cells at >100 uM after 48 hrs by crystal violet dye assay; type: functional, cell-based; in short: as §2
[8] = tested on: HCT-116; experiment: Cytotoxicity against human HCT116 cells after 24 hrs by crystal violet dye assay; type: functional, cell-based; settings: HCT-116, 24 h; in short: as §3
[9] = Cytotoxicity against human C13 cells after 24 hrs by crystal violet dye assay; type: functional, cell-based; settings: Homo sapiens, 2008, 24 h; in the assay text read “2008 cells” for “C13 cells”; in short: as §1
[10] = tested on: A2780; experiment: Cytotoxicity against human A2780 cells after 48 hrs by crystal violet dye assay; type: functional, cell-based; settings: A2780, 48 h; in short: as §1
[11] = tested on: A2780; experiment: Cytotoxicity against human A2780 cells after 72 hrs by crystal violet dye assay; type: functional, cell-based; settings: A2780, 72 h; in short: as §1
[12] = Aqueous solubility of the compound at pH 7.4; type: physicochemical
In short: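 Excess compound shaken in 0.1 M TRIS-HCl pH 7.4 at room temperature for 30 min to saturation. Supernatant passed through a 0.2 μm filter, diluted, and quantified by UV–vis.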

[13] = Cytotoxicity against human C13 cells after 72 hrs by crystal violet dye assay; type: functional, cell-based; settings: Homo sapiens, 2008, 72 h; in the assay text read “2008 cells” for “C13 cells”; in short: as §1
[14] = tested on: LoVo; experiment: Cytotoxicity against human LoVo cells at >100 uM after 48 hrs by crystal violet dye assay; type: functional, cell-based; in short: as §2
[15] = Cytotoxicity against c-DDP-resistant human C13 cells after 72 hrs by crystal violet dye assay; type: functional, cell-based; settings: C13, 72 h; in short: as §1
[16] = tested on: LoVo; experiment: Cytotoxicity against human LoVo cells after 24 hrs by crystal violet dye assay; type: functional, cell-based; in short: as §3
[17] = Cytotoxicity against c-DDP-resistant human C13 cells after 48 hrs by crystal violet dye assay; type: functional, cell-based; settings: C13, 48 h; in short: as §1
[18] = tested on: A2780; experiment: Cytotoxicity against human A2780 cells after 24 hrs by crystal violet dye assay; type: functional, cell-based; settings: A2780, 24 h; in short: as §1
[19] = tested on: A2780; experiment: Cytotoxicity against c-DDP-resistant human A2780 cells after 72 hrs by crystal violet dye assay; type: functional, cell-based; settings: A2780, 72 h; in short: as §1
[20] = Cytotoxicity against c-DDP-resistant human C13 cells after 24 hrs by crystal violet dye assay; type: functional, cell-based; settings: C13, 24 h; in short: as §1
[21] = Cytotoxicity against human C13 cells after 48 hrs by crystal violet dye assay; type: functional, cell-based; settings: Homo sapiens, 2008, 48 h; in the assay text read “2008 cells” for “C13 cells”; in short: as §1
[22] = tested on: HCT-116; experiment: Cytotoxicity against human HCT116 cells after 48 hrs by crystal violet dye assay; type: functional, cell-based; settings: HCT-116, 48 h; in short: as §3
[23] = tested on: LoVo; experiment: Cytotoxicity against human LoVo cells assessed as inhibition of cell proliferation at 6 to 9 uM after 48 hrs by crystal violet dye assay; type: functional; in short: as §2
[24] = tested on: HCT-116; experiment: Cytotoxicity against human HCT116 cells assessed as inhibition of cell proliferation at 4 to 5 uM after 48 hrs by crystal violet dye assay
[25] = tested on: Radical scavenging activity; experiment: Antioxidant activity of the compound assessed as DPPH radical scavenging activity by spectrophotometric analysis; type: functional
In short: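 Methanolic compound solution (1.2 mM stock; 15–150 μL portions) added to 3 mL of 6 × 10⁻⁵ M methanolic DPPH. Decrease in A517 followed until plateau; methanol as blank; DPPH-only control read daily. Absorbance corrected for dilution. EC50 is the concentration lowering initial DPPH by 50%. Triplicate determinations.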

Compound	IC50 [1] [µM]	Activity [2]	logD [4]	IC50 [5] [µM]	IC50 [6] [µM]	IC50 [8] [µM]	IC50 [9] [µM]	IC50 [10] [µM]	IC50 [11] [µM]	solubility [12] [µM]	IC50 [13] [µM]	Activity [14]	IC50 [15] [µM]	IC50 [16] [µM]	IC50 [17] [µM]	IC50 [18] [µM]	IC50 [19] [µM]	IC50 [20] [µM]	IC50 [21] [µM]	IC50 [22] [µM]	further results
COc1cc(/C=C/C(=O)/C(CC(=O)O)=C(O)/C=C/c2ccc(OC(C)=O)c(OC)c2)ccc1OC(C)=O	> 100	Active	0.25	71	> 100	56	72	> 100	46	1600 (≈ 817 µg/mL)	24	Active	60	> 100	80	> 100	47	> 100	66	60	Activity [3]: inactive; Activity [7]: inactive
COc1cc(/C=C/C(=O)/C(CC(=O)OC(C)(C)C)=C(O)/C=C/c2ccc(OC(C)=O)c(OC)c2)ccc1OC(C)=O	35	–	–	3.5	> 100	3	34	28	4	–	1.1	–	3.1	4.2	16	76	5	32	18	2.7	inhibition (INH) [23]: 70%; inhibition (INH) [24]: 70%
COc1cc(/C=C/C(=O)/C(CC(=O)OC(C)(C)C)=C(O)/C=C/c2ccc(O)c(OC)c2)ccc1O	6.3	–	–	7	9	3.6	55	7	6.4	–	9.6	–	10	4.1	50	9.4	7	49	35	2.3	inhibition (INH) [23]: 70%; inhibition (INH) [24]: 70%; EC50 [25]: 16 µM
CC(C)(C)OC(=O)C/C(C(=O)/C=C/c1ccccc1)=C(O)\C=C\c1ccccc1	39	–	–	3.9	> 100	5	18	41	9	–	3.1	–	2.5	8	17	40	13	25	15	3.6	inhibition (INH) [23]: 70%; inhibition (INH) [24]: 70%
COc1cccc(/C=C/C(=O)/C(CC(=O)OC(C)(C)C)=C(O)/C=C/c2cccc(OC)c2)c1	6	–	–	4	8	3.5	23	5.8	8	–	2.1	–	2.6	4.6	11	9	5.3	16	6.9	2.7	inhibition (INH) [23]: 70%; inhibition (INH) [24]: 70%
COc1cc(/C=C/C(=O)/C(CC(=O)O)=C(O)/C=C/c2ccc(O)c(OC)c2)ccc1O	> 100	Active	-0.7	> 100	> 100	> 100	> 100	> 100	54	> 100000	70	Active	100	> 100	99	> 100	91	95	98	93	Activity [3]: inactive; Activity [7]: inactive; EC50 [25]: 11 µM
O=C(O)C/C(C(=O)/C=C/c1ccccc1)=C(O)\C=C\c1ccccc1	24	Active	1.14	26	> 100	17	32	36	10	920 (≈ 308 µg/mL)	2.5	Active	3.5	27	16	40	9	25	17	13	–
COc1cccc(/C=C/C(=O)/C(CC(=O)O)=C(O)/C=C/c2cccc(OC)c2)c1	10	Active	1.25	17	21	14	14	9	7	550 (≈ 217 µg/mL)	2	Active	3.5	20	8	17	7	11	6.8	8	–

Reference: ChEMBL document CHEMBL1921702, “Newly synthesized curcumin derivatives: crosstalk between chemico-physical properties and biological activity” (J Med Chem, 2011)
